In experiment [1] the target is T1, Seed linoleate 13S-lipoxygenase-1 (Glycine max) (UniProt P08170).
T1 sequence (whole entry): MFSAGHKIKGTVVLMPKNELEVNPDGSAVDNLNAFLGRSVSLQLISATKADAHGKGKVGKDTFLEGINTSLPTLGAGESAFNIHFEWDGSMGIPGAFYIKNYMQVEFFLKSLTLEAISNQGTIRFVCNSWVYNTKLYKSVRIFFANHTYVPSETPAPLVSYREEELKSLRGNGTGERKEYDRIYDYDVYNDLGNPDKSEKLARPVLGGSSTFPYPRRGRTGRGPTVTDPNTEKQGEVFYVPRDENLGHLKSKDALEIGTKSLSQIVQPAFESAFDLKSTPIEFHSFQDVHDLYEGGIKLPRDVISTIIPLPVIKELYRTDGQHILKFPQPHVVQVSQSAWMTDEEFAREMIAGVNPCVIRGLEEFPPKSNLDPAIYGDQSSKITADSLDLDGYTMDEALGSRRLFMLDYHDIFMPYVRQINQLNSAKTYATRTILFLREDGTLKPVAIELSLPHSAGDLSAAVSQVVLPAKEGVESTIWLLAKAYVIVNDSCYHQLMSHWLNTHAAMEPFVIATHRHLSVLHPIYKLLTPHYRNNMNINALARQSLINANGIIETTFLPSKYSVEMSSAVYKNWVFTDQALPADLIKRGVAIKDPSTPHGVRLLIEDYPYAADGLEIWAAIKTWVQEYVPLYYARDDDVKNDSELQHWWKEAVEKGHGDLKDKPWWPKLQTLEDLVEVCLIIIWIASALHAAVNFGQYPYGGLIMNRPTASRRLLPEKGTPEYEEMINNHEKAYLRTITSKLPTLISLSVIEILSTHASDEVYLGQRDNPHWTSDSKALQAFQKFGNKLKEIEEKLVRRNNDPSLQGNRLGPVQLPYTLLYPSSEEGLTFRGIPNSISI
Put plainly: In vitro inhibition of rabbit LDL oxidation by soybean lipoxygenase at 5 uM. It counts as functional. The method, boiled down: (§1)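 Compound added to rabbit LDL (Havel method), then soybean lipoxygenase type-IS at 40 μg/mL final. Incubated 24 h at 37 °C in a CO2 incubator. Oxidized LDL separated by gel-permeation chromatography, and fluorescence of the LDL fraction read at ex 360/em 430 nm. Expressed as percent of control.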

Experiment [2] addresses T1, Seed linoleate 13S-lipoxygenase-1 (Glycine max). Put plainly: In vitro inhibition of rabbit LDL oxidation by soybean lipoxygenase at 0.5 uM. It counts as functional. The method, boiled down:
as §1

In experiment [3] the target is Voltage-dependent L-type calcium channel subunit alpha-1C (Rattus norvegicus, UniProt P22002). Put plainly: In vitro inhibition of K+ induced contractions of the isolated rat aorta. Format: functional, tissue-based.
For experiment [4], the species on record is Rattus norvegicus. Put plainly: In vitro inhibition of veratridine induced rat myocardiac cell death. It counts as functional.
Experiment [5] concerns the target T1, Seed linoleate 13S-lipoxygenase-1 (Glycine max). The experiment is described as follows: In vitro inhibition of rabbit LDL oxidation by soybean lipoxygenase. It counts as functional. Details: scale not given: the % may be the effect or the level left. The method, boiled down:
as §1

Structures are written as SMILES. pIC50: −log10 of the molar value. “And” between values parts separate entries of the source, which are not always exact repeats. Equal entries are not always repeated.

Chain of Voltage-dependent L-type calcium channel subunit alpha-1C (P22002 whole entry): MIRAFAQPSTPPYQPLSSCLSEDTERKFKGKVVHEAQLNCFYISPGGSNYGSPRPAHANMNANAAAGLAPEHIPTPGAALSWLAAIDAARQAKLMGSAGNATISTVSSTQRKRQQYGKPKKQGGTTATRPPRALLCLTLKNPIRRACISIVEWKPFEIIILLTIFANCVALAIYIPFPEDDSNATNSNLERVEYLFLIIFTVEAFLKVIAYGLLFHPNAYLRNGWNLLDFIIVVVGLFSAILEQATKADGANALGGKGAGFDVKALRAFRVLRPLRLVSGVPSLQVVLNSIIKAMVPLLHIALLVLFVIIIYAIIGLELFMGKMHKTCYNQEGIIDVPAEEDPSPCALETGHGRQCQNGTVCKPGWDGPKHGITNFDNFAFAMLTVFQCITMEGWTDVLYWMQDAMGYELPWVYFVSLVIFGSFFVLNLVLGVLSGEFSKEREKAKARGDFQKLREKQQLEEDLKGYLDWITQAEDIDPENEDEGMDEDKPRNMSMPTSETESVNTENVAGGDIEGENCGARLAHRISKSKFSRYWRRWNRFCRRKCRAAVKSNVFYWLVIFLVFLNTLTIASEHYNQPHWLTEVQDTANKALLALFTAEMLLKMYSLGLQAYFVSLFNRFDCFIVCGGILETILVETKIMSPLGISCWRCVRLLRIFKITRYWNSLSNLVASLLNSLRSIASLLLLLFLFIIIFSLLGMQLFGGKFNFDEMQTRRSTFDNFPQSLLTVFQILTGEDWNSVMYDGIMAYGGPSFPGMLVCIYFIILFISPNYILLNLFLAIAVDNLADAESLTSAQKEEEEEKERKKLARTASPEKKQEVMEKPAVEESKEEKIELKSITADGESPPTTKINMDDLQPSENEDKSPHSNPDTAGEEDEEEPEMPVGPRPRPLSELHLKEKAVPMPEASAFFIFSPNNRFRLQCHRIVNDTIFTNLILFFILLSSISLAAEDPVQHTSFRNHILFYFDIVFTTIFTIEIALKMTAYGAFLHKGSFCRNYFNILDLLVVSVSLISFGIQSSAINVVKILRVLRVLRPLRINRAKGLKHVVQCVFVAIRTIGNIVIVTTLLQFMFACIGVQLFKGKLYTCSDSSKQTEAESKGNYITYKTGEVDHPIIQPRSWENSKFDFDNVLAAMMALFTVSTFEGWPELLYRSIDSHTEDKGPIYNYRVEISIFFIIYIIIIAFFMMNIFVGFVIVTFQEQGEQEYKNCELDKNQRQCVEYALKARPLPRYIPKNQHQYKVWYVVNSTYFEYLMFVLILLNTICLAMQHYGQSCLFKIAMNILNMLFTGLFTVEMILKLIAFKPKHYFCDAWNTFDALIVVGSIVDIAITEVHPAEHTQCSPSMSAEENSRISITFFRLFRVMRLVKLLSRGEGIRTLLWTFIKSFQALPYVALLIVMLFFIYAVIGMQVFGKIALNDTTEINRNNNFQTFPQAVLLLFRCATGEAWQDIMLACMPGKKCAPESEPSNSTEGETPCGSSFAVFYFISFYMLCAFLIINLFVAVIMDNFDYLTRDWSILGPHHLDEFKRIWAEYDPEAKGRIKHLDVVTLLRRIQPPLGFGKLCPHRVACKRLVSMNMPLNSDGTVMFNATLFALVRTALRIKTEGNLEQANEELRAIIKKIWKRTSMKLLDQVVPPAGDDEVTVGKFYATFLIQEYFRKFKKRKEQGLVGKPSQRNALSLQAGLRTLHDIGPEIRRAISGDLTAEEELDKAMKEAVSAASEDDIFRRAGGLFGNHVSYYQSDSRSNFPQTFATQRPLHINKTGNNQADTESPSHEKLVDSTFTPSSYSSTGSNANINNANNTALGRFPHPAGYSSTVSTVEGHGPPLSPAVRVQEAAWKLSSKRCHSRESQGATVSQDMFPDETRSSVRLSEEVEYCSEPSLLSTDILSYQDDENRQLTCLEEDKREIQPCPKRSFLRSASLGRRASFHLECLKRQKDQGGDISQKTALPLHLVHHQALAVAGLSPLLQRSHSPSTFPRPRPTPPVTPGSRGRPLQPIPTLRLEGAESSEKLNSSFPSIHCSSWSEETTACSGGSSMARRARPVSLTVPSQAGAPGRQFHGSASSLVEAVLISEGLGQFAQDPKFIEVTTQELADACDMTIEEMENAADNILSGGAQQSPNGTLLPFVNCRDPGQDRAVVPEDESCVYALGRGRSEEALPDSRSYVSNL

For `Cc1c(C)c2c(c(C)c1O)CC[C@@](C)(CCC[C@H](C)CCC[C@H](C)CCCC(C)C)O2`, in experiment [1], the LDL oxidation remaining (% of control) turned out to be 13.2%. The compound also registered an LDL oxidation, % of control in experiment [2] of 60.2%. Take `CC(C)(C)c1cc(C2SCC(=O)N2CCCN2CCC(Cc3ccccc3)CC2)cc(C(C)(C)C)c1O` (centres undefined): in experiment [3], the negative logarithm of the IC50 (pIC50) is 6.68. Moreover, the “IC>80” value in experiment [4] was 0.32 µM. For `CN(CCCN1C(=O)CSC1c1cc(C(C)(C)C)c(O)c(C(C)(C)C)c1)Cc1ccccc1` (centres undefined), in experiment [3], the pIC50 is 6.22. Turning to `CN(CCCN1C(=O)CSC1c1cc(C(C)(C)C)c(O)c(C(C)(C)C)c1)CC1CC1` (centres undefined), in experiment [3], the pIC50 was 5.92. Regarding `COc1ccc([C@@H]2Sc3ccccc3N(CCN(C)C)C(=O)[C@@H]2OC(C)=O)cc1` [DILTIAZEM], in experiment [1], the LDL oxidation remaining (% of control) amounted to 111%. This compound also had an LDL oxidation, % of control in experiment [2] of 109%. Further, the “IC>80” value in experiment [4] is greater than 10 µM. Turning to `CN(CCCN1C(=O)CSC1c1cc(C(C)(C)C)c(O)c(C(C)(C)C)c1)CCOc1ccc2c(c1)OCO2` (centres undefined), in experiment [1], the LDL oxidation remaining (% of control) amounted to 3%. In experiment [2], the LDL oxidation, % of control was determined as 12.9%. Also, in experiment [3], the pIC50 is 7.21. Further, the “IC>80” value in experiment [4] came to 0.32 µM. Take `CN(C)CCCN1C(=O)CSC1c1cc(C(C)(C)C)c(O)c(C(C)(C)C)c1` (centres undefined): the negative logarithm of the IC50 (pIC50) in experiment [3] was 5.82.

In the case of `CNCCCN1C(=O)CSC1c1cc(C(C)(C)C)c(O)c(C(C)(C)C)c1` (centres undefined), the pIC50 in experiment [3] was 5.62. For the compound `COc1ccc(OCCN(C)CCCN2C(=O)CSC2c2cc(C(C)(C)C)c(O)c(C(C)(C)C)c2)cc1OC` (centres undefined), the negative logarithm of the IC50 (pIC50) in experiment [3] was 6.74. Further, in experiment [4], the “IC>80” value was found to be 1 µM. As to `Cc1cc(C(C)(C)C)c(O)c(C(C)(C)C)c1`, the Control in experiment [5] is 19.7% and 0.9%. As for `CN(C)CCN(C)CCCN1C(=O)CSC1c1cc(C(C)(C)C)c(O)c(C(C)(C)C)c1` (centres undefined), the negative logarithm of the IC50 (pIC50) in experiment [3] was 5.77.

As for `CC(C)(C)c1cc(C2SCC(=O)N2CCCN)cc(C(C)(C)C)c1O` (centres undefined), the pIC50 in experiment [3] is 5.36. In the case of `COc1ccc(CN(C)CCCN2C(=O)CSC2c2cc(C(C)(C)C)c(O)c(C(C)(C)C)c2)cc1OC` (centres undefined), the “IC>80” value in experiment [4] is 1 µM. As to `COc1ccc(CCN(C)CCCN2C(=O)CSC2c2cc(C(C)(C)C)c(O)c(C(C)(C)C)c2)cc1OC` (centres undefined), the LDL oxidation remaining (% of control) in experiment [1] was 0.6%. In experiment [2], this compound had an LDL oxidation, % of control of 8.7%. For the same compound, the negative logarithm of the IC50 (pIC50) in experiment [3] is 7.03. In experiment [4], the “IC>80” value turned out to be 1 µM.

Turning to `CCOCCN(C)CCCN1C(=O)CSC1c1cc(C(C)(C)C)c(O)c(C(C)(C)C)c1` (centres undefined), the pIC50 in experiment [3] was 6.08.

Turning to `CN(CCCN1C(=O)CSC1c1cc(C(C)(C)C)c(O)c(C(C)(C)C)c1)CC(O)COc1ccc2c(c1)OCO2` (centres undefined), the pIC50 in experiment [3] was 6.37. On to `COc1cc(OCCN(C)CCCN2C(=O)CSC2c2cc(C(C)(C)C)c(O)c(C(C)(C)C)c2)cc(OC)c1OC` (centres undefined), for which, in experiment [3], the pIC50 is 6.52. Regarding `COc1cc2c(cc1OC)CN(CCCN1C(=O)CSC1c1cc(C(C)(C)C)c(O)c(C(C)(C)C)c1)CC2` (centres undefined), the negative-log IC50 (pIC50) in experiment [3] is 6.70. The “IC>80” value in experiment [4] is 1 µM. Take `CN(CCCN1C(=O)CSC1c1cc(C(C)(C)C)c(O)c(C(C)(C)C)c1)Cc1ccc2c(c1)OCO2` (centres undefined): in experiment [3], the negative-log IC50 (pIC50) was 6.60. Turning to `COc1ccc(OCCN(C)CCCN2C(=O)CSC2c2cc(C(C)(C)C)c(O)c(C(C)(C)C)c2)cc1` (centres undefined), the negative-log IC50 (pIC50) in experiment [3] is 6.64. Turning to `CN(c1nc2ccccc2s1)C1CCN(CCCN2C(=O)CSC2c2cc(C(C)(C)C)c(O)c(C(C)(C)C)c2)CC1` (centres undefined), the LDL oxidation remaining (% of control) in experiment [1] is 4.9%. This compound returned an LDL oxidation, % of control in experiment [2] of 25.8%. For the same compound, the pIC50 in experiment [3] was 6.64. Besides, the “IC>80” value in experiment [4] was 1 µM. As to `CN(c1nc2ccccc2s1)C1CCN(CCCCOc2ccc(F)cc2)CC1`, the negative-log IC50 (pIC50) in experiment [3] was 6.12. In addition, the “IC>80” value in experiment [4] was found to be 0.032 µM. In the case of `CN(CCCN1C(=O)CSC1c1cc(C(C)(C)C)c(O)c(C(C)(C)C)c1)CC(O)COc1ccccc1` (centres undefined), in experiment [3], the pIC50 was 6.38.

Broadly, the pIC50 is the IC50 on a negative log10 scale, so that one unit is a factor of ten.

The values are drawn from ChEMBL document CHEMBL1131614, “Novel calcium antagonists with both calcium overload inhibition and antioxidant activity. 1. 2-(3, 5-di-tert-butyl-4-hydroxyphenyl)-3-(aminopropyl)thiazolidinones” (J Med Chem, 1998).
